These results are taken from ChEMBL document CHEMBL3351507, “11H-Pyrido[3',2':4,5]pyrrolo[3,2-c]cinnoline and pyrido[3',2':4,5]pyrrolo[1,2-c][1,2,3]benzotriazine: two new ring systems with antitumor activity” (2014).

Activity calls are given as the source filed them. The rule behind the calls is not given here.

Experiment [1] in a line: Cytotoxicity against human EKVX cells assessed as growth inhibition after 72 hrs by MTT assay. It is filed as functional. In general terms: Formazan colour is commonly taken as a measure of viable cells.
A further experiment concerns NCI-H23. Put plainly: Cytotoxicity against human NCI-H23 cells assessed as growth inhibition after 72 hrs by MTT assay. It is filed as functional. Particulars: NCI-H23, 72 h.
A further experiment has as its system COLO 205. Nature of the experiment: Cytotoxicity against human COLO205 cells assessed as growth inhibition after 72 hrs by MTT assay. It is filed as functional. Particulars: COLO 205, 72 h.
A further experiment has as its system KM12. Put plainly: Cytotoxicity against human KM12 cells assessed as growth inhibition after 72 hrs by MTT assay. It is filed as functional. Particulars: KM12, 72 h.
The next experiment concerns M14. Put plainly: Cytotoxicity against human M14 cells assessed as growth inhibition after 72 hrs by MTT assay. Particulars: M14, 72 h. The class given is functional.
The test system of a further experiment is SK-MEL-2. Nature of the experiment: Cytotoxicity against human SK-MEL-2 cells assessed as growth inhibition after 72 hrs by MTT assay. It is filed as functional. To be noted: SK-MEL-2, 72 h. Put shortly: (§1)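 NCI 60-cell-line panel screen. Compounds were tested at 5 concentrations in 10-fold dilution (10^-4 to 10^-8 M) across the full panel. GI50 was taken as the molar concentration giving 50% inhibition of net cell growth.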

The subject of the next experiment is SK-MEL-28. Nature of the experiment: Cytotoxicity against human SK-MEL-28 cells assessed as growth inhibition after 72 hrs by MTT assay. It is filed as functional. To be noted: SK-MEL-28, 72 h. An outline of the steps: as §1
Experiment [2] in a line: Cytotoxicity against human OVCAR4 cells assessed as growth inhibition after 72 hrs by MTT assay. It is filed as functional. Particulars: OVCAR-4, 72 h. An outline of the steps: as §1
The test system of another experiment is SK-OV-3. Nature of the experiment: Cytotoxicity against human SKOV3 cells assessed as growth inhibition after 72 hrs by MTT assay. The class given is functional. Particulars: SK-OV-3, 72 h. Put shortly:
as §1

In another experiment the test system is RXF 393. Put plainly: Cytotoxicity against human RXF393 cells assessed as growth inhibition after 72 hrs by MTT assay. The class given is functional. Particulars: RXF 393, 72 h. An outline of the steps:
as §1

The next experiment has as its system SN12C. Nature of the experiment: Cytotoxicity against human SN12C cells assessed as growth inhibition after 72 hrs by MTT assay. It is filed as functional. An outline of the steps:
as §1

Experiment [3] is described as follows: Cytotoxicity against human UO31 cells assessed as growth inhibition after 72 hrs by MTT assay. It is filed as functional. To be noted: UO-31, 72 h. Put shortly: as §1
Experiment [4] in a line: Cytotoxicity against human Hs578T cells assessed as growth inhibition after 72 hrs by MTT assay. It is filed as functional. Particulars: Hs-578T.
The next experiment relates to T47D. Put plainly: Cytotoxicity against human T47D cells assessed as growth inhibition after 72 hrs by MTT assay. The class given is functional. Put shortly: as §1
The next experiment has as its system A-431. Put plainly: Cytotoxicity against human A431 cells assessed as growth inhibition after 72 hrs by MTT assay. To be noted: A-431, 72 h. The class given is functional. Put shortly:
(§2)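 Cells were grown in medium with 10% heat-inactivated FBS plus penicillin/streptomycin: RPMI-1640 for Jurkat and CEM, DMEM for A-431, HAM's F12 for LoVo. The doxorubicin-resistant LoVo subclone was kept with 0.1 µg/mL doxorubicin. Cells were seeded at 5x10^3 per well and pre-incubated 24 h at 37 °C.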

A further experiment concerns LoVo. Put plainly: Cytotoxicity against human LoVo cells assessed as growth inhibition after 72 hrs by MTT assay. The class given is functional. Put shortly: as §2
The test system of experiment [5] is CCRF-CEM. Put plainly: Cytotoxicity against human vinblastin-resistant CEM cells assessed as growth inhibition after 72 hrs by MTT assay. It is filed as functional. Put shortly:
(§3)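 CEMVbl-100 (vinblastine-selected CEM) was grown in RPMI-1640 with 0.1 µg/mL vinblastine. LoVoDoxo was grown in HAM's F12 with 0.1 µg/mL doxorubicin; parental CEM and LoVo were grown without drug. Media had 10% FBS. 5x10^3 cells were seeded, preincubated 24 h at 37 °C, then exposed 72 h to compound (DMSO <1%). Read-out was MTT; GI50 came from dose-response curves of ≥3 experiments. RI = GI50 resistant / GI50 parental.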

Experiment [6] concerns CCRF-CEM. Nature of the experiment: Resistance index, ratio of GI50 for human vinblastin-resistant CEM cells to GI50 for human CEM cells. The class given is functional. Put shortly: as §3
The subject of experiment [7] is Jurkat. Put plainly: Cell cycle arrest in human Jurkat cells assessed as accumulation at G1 phase at 0.5 uM after 24 hrs by propidium iodide staining-based flow cytometry (reference value: 62.6%). The class given is functional. (In flow cytometry, cells or beads pass a laser one at a time.)
Experiment [8] has as its system Jurkat. Put plainly: Cell cycle arrest in human Jurkat cells assessed as accumulation at S phase at 0.25 uM after 24 hrs by propidium iodide staining-based flow cytometry (reference value: 15.5%). It is filed as functional.
Experiment [9] concerns Jurkat. Nature of the experiment: Cell cycle arrest in human Jurkat cells assessed as accumulation at subG1 phase at 0.5 uM after 24 hrs by propidium iodide staining-based flow cytometry (reference value: 5.3%). It is filed as functional.
Experiment [10] concerns Jurkat. Put plainly: Induction of apoptosis in human Jurkat cells assessed as caspase-9 activation at 500 nM after 6 hrs by plate reader analysis. It is filed as functional, cell-based. Put shortly:
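Jurkat cells were treated with 500 nM compound for 6 h and 24 h, then lysed. Lysates were incubated with pNA-conjugated substrates: Ac-DEVD (caspase-3), Ac-IETD (caspase-8) and LEHD (caspase-9). pNA release was read at 405 nm and normalized to Bradford protein. Results are expressed as fold increase over untreated control.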

In experiment [11] the target is T1, DNA topoisomerase 1 (Homo sapiens) (UniProt P11387).
T1 sequence (whole entry): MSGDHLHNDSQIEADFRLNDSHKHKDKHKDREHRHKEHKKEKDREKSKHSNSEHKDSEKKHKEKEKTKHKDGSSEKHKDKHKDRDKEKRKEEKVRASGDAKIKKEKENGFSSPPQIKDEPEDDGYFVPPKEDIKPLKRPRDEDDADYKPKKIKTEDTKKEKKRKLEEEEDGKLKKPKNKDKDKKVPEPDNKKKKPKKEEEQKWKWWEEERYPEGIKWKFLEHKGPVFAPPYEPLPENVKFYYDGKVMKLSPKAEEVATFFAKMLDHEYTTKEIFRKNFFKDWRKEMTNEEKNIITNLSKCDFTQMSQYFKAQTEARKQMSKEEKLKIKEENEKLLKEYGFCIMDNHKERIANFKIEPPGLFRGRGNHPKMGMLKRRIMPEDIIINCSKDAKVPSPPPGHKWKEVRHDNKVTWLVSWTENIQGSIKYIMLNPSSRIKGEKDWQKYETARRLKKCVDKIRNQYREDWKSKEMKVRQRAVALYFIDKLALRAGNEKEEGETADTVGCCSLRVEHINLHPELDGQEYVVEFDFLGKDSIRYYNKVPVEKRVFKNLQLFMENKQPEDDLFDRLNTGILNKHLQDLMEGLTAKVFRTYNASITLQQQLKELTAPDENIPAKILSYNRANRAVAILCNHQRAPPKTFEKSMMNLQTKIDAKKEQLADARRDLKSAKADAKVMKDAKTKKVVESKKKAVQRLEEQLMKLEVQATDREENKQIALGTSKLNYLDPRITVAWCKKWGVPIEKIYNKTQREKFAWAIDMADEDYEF
Put plainly: Inhibition of human DNA topoisomerase 1-mediated relaxation of supercoiled pBR322 plasmid DNA at 5 to 100 uM after 30 mins by agarose gel electrophoresis relative to untreated control. Put shortly:
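Human topoisomerase I (10 units) was incubated with 0.250 µg supercoiled pBR322 and compound (5-100 µM) for 30 min at 37 °C. Buffer: 50 mM Tris-HCl pH 7.5, 50 mM KCl, 0.5 mM DTT, 10 mM MgCl2, 0.1 mM EDTA, 30 µg/mL BSA. Reactions were stopped with 1% SDS and proteinase K (50 µg/mL, 30 min). Samples ran on 0.8% agarose in TAE at 20 V overnight, then were post-stained with ethidium bromide.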

Consider `COc1cc2nnc3c4cccnc4[nH]c3c2cc1OC`, for which the GI50 in [1] was determined as 2430 nM; with NCI-H23 it was 2340 nM; in the experiment on COLO 205, 2960 nM; in the experiment on KM12 it was 1910 nM; in the experiment with M14, 1790 nM; with SK-MEL-2, 11300 nM. In addition, the 50% growth inhibitory concentration (GI50) in the experiment with SK-MEL-28 was 4490 nM; in [2], 1600 nM; with SK-OV-3, 2290 nM; in the experiment on RXF 393, 710 nM; in the experiment with SN12C it was 2270 nM; in experiment [3] it was 490 nM. Besides, the results for the GI50 (in experiment [4]; in the experiment on T47D) were 3700 nM and 400 nM, respectively.
`O=Nc1c2cccnc2n2nnc3ccc(Cl)cc3c12`: the GI50 turned out to be 1830 nM in experiment [1]; 1170 nM with NCI-H23; 1000 nM in the experiment on COLO 205; 910 nM in the experiment with KM12; 1190 nM with M14; 2280 nM in the experiment with SK-MEL-2. Moreover, the GI50 in the experiment with SK-MEL-28 stood at 1060 nM; in experiment [2] it was 980 nM; with SK-OV-3, 2980 nM; with RXF 393 it was 560 nM; with SN12C, 1460 nM; in [3], 650 nM. For the same compound, the values for the 50% growth inhibitory concentration (GI50) (in experiment [4]; in the experiment on T47D) were 1050 nM and 260 nM, respectively.
Turning to `COc1ccc2c(c1)nnn1c3ncccc3c(N=O)c21`, the GI50 came out at 3380 nM in [1]; 5170 nM in the experiment with NCI-H23; 680 nM with COLO 205; 1030 nM in the experiment with KM12; 1570 nM with M14; 2180 nM with SK-MEL-2. The GI50 with SK-MEL-28 came to 3480 nM; in experiment [2], 1290 nM; in the experiment on SK-OV-3 it was 1680 nM; in the experiment with RXF 393, 310 nM; in the experiment on SN12C, 1400 nM; in experiment [3] it was 76 nM. Besides, the GI50 in [4] was determined as 1170 nM; with T47D it was 160 nM; with A-431, 930 nM; in the experiment on LoVo, 1280 nM; with CCRF-CEM [5], 440 nM. Besides, the Ratio with CCRF-CEM [6] is listed as 2. Moreover, the Activity was determined as 28.1% with Jurkat [7], 25.1% in the experiment on Jurkat [8] and 39.1% in the experiment with Jurkat [9]. For the same compound, the result (in the experiment on Jurkat [10]; in experiment [11]) was Active.
For `COc1cc2nnn3c4ncccc4c(N=O)c3c2cc1OC`, the 50% growth inhibitory concentration (GI50) in experiment [1] amounted to 3310 nM; in the experiment on NCI-H23 it was 2220 nM; in the experiment on COLO 205, 5260 nM; in the experiment with KM12, 1380 nM; with M14, 1710 nM; in the experiment on SK-MEL-2, 17300 nM. The GI50 in the experiment with SK-MEL-28 is 9100 nM; in experiment [2] it was 1910 nM; in the experiment with SK-OV-3 it was 4020 nM; in the experiment with RXF 393, 400 nM; in the experiment on SN12C, 1800 nM; in experiment [3] it was 400 nM. In addition, the concentration for 50% growth inhibition (GI50) is 6800 nM in experiment [4]; 210 nM with T47D; 1410 nM with A-431; 3890 nM in the experiment with LoVo; 510 nM in the experiment on CCRF-CEM [5]. Besides, the Ratio in the experiment with CCRF-CEM [6] worked out at 2.13. Also, the Activity amounted to 21% with Jurkat [7], 15.4% in the experiment on Jurkat [8] and 21.7% in the experiment with Jurkat [9]. Also, the result (with Jurkat [10]; in [11]) was Active.
Consider `COc1ccc2c(c1)nnc1c3cccnc3[nH]c21`, for which the GI50 in experiment [1] was found to be 2820 nM; in the experiment on NCI-H23, 5500 nM; in the experiment on COLO 205, 1130 nM; in the experiment with KM12, 1220 nM; in the experiment on M14, 1070 nM; in the experiment with SK-MEL-2, 1960 nM. For the same compound, the concentration for 50% growth inhibition (GI50) amounted to 11800 nM in the experiment on SK-MEL-28; 1410 nM in experiment [2]; 2690 nM with SK-OV-3; 660 nM with RXF 393; 1630 nM in the experiment on SN12C; 120 nM in experiment [3]. In addition, the GI50 in experiment [4] came to 3470 nM; in the experiment on T47D, 490 nM; in the experiment on A-431, 2350 nM; in the experiment on LoVo, 3640 nM; with CCRF-CEM [5], 1020 nM. Moreover, in the experiment on CCRF-CEM [6], the Ratio turned out to be 1.57. For the same compound, the Activity in the experiment with Jurkat [7] worked out at 33.2%; in the experiment on Jurkat [8] it was 24.1%; in the experiment with Jurkat [9], 39.8%. Moreover, the result (with Jurkat [10]; in experiment [11]) was Active.

As a reminder, the GI50 is the concentration that inhibits growth by half.
